Results: ChEMBL document CHEMBL1121771, “Chemistry and hypoglycemic activity of benzimidoylpyrazoles” (J Med Chem, 1981)

Key:
[1] = test system: Rattus norvegicus; experiment: Blood glucose concentration 2 hours after the administration in glucose-primed rat at 100 mg/kg.; type: functional
How it was run: (§1)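 Male Sprague-Dawley rats (140-150 g), groups of six, fasted 16 h, then given 100 mg glucose sc in 0.5 mL isotonic NaCl. Test compound given orally right after as an aqueous carboxymethylcellulose suspension (0.5 mL); controls received vehicle. Blood was taken by cardiac puncture under light ether anesthesia 2 h later. Glucose measured by Autoanalyzer modification of Hoffman method; mean percent change versus control group.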

[2] = species: Rattus norvegicus; experiment: Percent change in blood glucose concentration in glucose-primed rat to that of control rats.; type: functional; how it was run: as §1
[3] = test system: Rattus norvegicus; experiment: Blood glucose concentration at 2 hours after the administration in glucose-primed rat; type: functional; how it was run: as §1
[4] = test system: Rattus norvegicus; experiment: Percent reduction in blood glucose after perorally administration of compound at 10 mg/kg in adrenalectomized rat(p= 0.05); type: functional; settings: route oral
[5] = test system: Cavia porcellus; experiment: Percent reduction in blood glucose after perorally administration of compound at 100 mg/kg in normal fasted guinea pig; type: functional; settings: route oral
How it was run: (§2)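 Hartley guinea pigs (450-500 g), male and female, grouped by sex in fours, food withheld 18 h, water allowed. Zero-time blood taken by cardiac puncture, then oral dosing, with a second cardiac sample 5 h later. Reported as percent change in blood glucose relative to the pretreatment value.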

[6] = test system: Cavia porcellus; experiment: Percent reduction in blood glucose after perorally administration of compound at 150 mg/kg in normal fasted guinea pig; type: functional; settings: route oral; how it was run: as §2
[7] = Lethal dose after intraperitoneal administration in mouse; settings: in vivo, ip
[8] = test system: Rattus norvegicus; experiment: Percent reduction in blood glucose after perorally administration of compound at 25 mg/kg in glucose-primed rat; type: functional; settings: route oral; how it was run: as §1
[9] = test system: Rattus norvegicus; experiment: Percent reduction in blood glucose after perorally administration of compound at 10 mg/kg in glucose-primed rat; type: functional; settings: route oral; how it was run: as §1
[10] = test system: Rattus norvegicus; experiment: Percent reduction in blood glucose after perorally administration of compound at 100 mg/kg in alloxanized rat; type: functional; settings: route oral
How it was run: (§3)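 Male Sprague-Dawley rats (180-220 g) made diabetic with 225 mg/kg alloxan monohydrate intraabdominally; glucosuria checked by reagent strip after 3 days, positives grouped in sixes. Control tail-vein blood taken, oral compound given, blood resampled at 5 h. Reported as percent change in blood glucose versus pretreatment.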

[11] = test system: Cavia porcellus; experiment: Percent reduction in blood glucose after perorally administration of compound at 125 mg/kg in normal fasted guinea pig; type: functional; settings: route oral; how it was run: as §2
[12] = test system: Rattus norvegicus; experiment: Percent reduction in blood glucose after perorally administration of compound at 500 mg/kg in glucose-primed rat; type: functional; settings: route oral; how it was run: as §1
[13] = test system: Rattus norvegicus; experiment: Percent reduction in blood glucose after perorally administration of compound at 20 mg/kg in adrenalectomized rat; type: functional; settings: route oral
[14] = Lethal dose after peroral administration in mouse; settings: in vivo, po
[15] = test system: Rattus norvegicus; experiment: Percent reduction in blood glucose after perorally administration of compound at 25 mg/kg in non-glucose-primed rat; type: functional; settings: route oral
[16] = test system: Cavia porcellus; experiment: Percent reduction in blood glucose after perorally administration of compound at 160 mg/kg in normal fasted guinea pig; type: functional; settings: route oral; how it was run: as §2
[17] = test system: Rattus norvegicus; experiment: Percent reduction in blood glucose after perorally administration of compound at 250 mg/kg in glucose-primed rat; type: functional; settings: route oral; how it was run: as §1
[18] = test system: Rattus norvegicus; experiment: Percent reduction in blood glucose after perorally administration of compound at 100 mg/kg in glucose-primed rat; type: functional; settings: route oral; how it was run: as §1
[19] = test system: Rattus norvegicus; experiment: Percent reduction in blood glucose after perorally administration of compound at 29.2 mg/kg in alloxanized rat; type: functional; settings: route oral; how it was run: as §3
[20] = test system: Cavia porcellus; experiment: Percent reduction in blood glucose after perorally administration of compound at 30 mg/kg in normal fasted guinea pig; type: functional; settings: route oral; how it was run: as §2
[21] = test system: Rattus norvegicus; experiment: Percent reduction in blood glucose after perorally administration of compound at 300 mg/kg in non-glucose-primed rat; settings: route oral
[22] = test system: Rattus norvegicus; experiment: Percent reduction in blood glucose after perorally administration of compound at 50 mg/kg in glucose-primed rat; type: functional; settings: route oral; how it was run: as §1
[23] = test system: Rattus norvegicus; experiment: Percent reduction in blood glucose after perorally administration of compound at 100 mg/kg in non-glucose-primed rat; type: functional; settings: route oral
[24] = test system: Rattus norvegicus; experiment: Percent reduction in blood glucose after perorally administration of compound at 300 mg/kg in alloxanized rat; type: functional; settings: route oral; how it was run: as §3
[25] = test system: Rattus norvegicus; experiment: Percent reduction in blood glucose after perorally administration of compound at 25 mg/kg in adrenalectomized rat; type: functional; settings: route oral
[26] = test system: Rattus norvegicus; experiment: Percent reduction in blood glucose after perorally administration of compound at 25 mg/kg in adrenalectomized rat; settings: route oral
[27] = test system: Rattus norvegicus; experiment: Percent reduction in blood glucose after perorally administration of compound at 100 mg/kg in non-glucose-primed rat; settings: route oral
[28] = test system: Rattus norvegicus; experiment: Percent reduction in blood glucose after perorally administration of compound at 80 mg/kg in non-glucose-primed rat; type: functional; settings: route oral
[29] = test system: Cavia porcellus; experiment: Percent reduction in blood glucose after perorally administration of compound at 25 mg/kg in normal fasted guinea pig; type: functional; settings: route oral; how it was run: as §2
[30] = test system: Rattus norvegicus; experiment: Percent reduction in blood glucose after perorally administration of compound at 120 mg/kg in non-glucose-primed rat; type: functional; settings: route oral

Structure (SMILES) | Blood glucose [1] | Change [2] | Blood glucose [3] | other results
COC(=O)c1cc(C)n(/C(=N\CC(C)C)c2ccc(F)cc2)n1 | 68.9% | 1.3% | – | –
COC(=O)c1cc(C)n(/C(=N\CCC(C)C)c2ccccc2)n1 | 91.3% | 1.3% | – | –
COC(=O)c1cc(-c2ccc(Cl)cc2)n(/C(=N\c2ccccc2)c2ccccc2C)n1 | 71.1% | 6.3% | – | –
COC(=O)c1cc(C)n(/C(=N\c2ccccc2)c2ccccc2C)n1 | – | 21.4% | 57.7% | –
COC(=O)c1cc(C)n(/C(=N\CC(C)C)c2ccc(C)cc2)n1 | 65.2% | 19% | – | –
COC(=O)c1cc(C)n(/C(=N\c2ccccc2)c2ccccc2OC)n1 | – | 25.7% | 58.3% | –
COC(=O)c1cc(C)n(/C(=N\c2cccc(OC)c2)c2ccccc2)n1 | – | 22% | 63% | –
COC(=O)c1cc(C)n(/C(=N\c2ccc(Cl)cc2)c2ccccc2)n1 | 78.7% | 5.5% | – | –
COC(=O)c1cc(C)n(/C(=N\c2ccc(C)cc2)c2ccccc2)n1 | – | 18.9% | 71.9% | –
COC(=O)c1cc(-c2ccc(Cl)cc2)n(/C(=N\C2CCCCC2)c2ccccc2OC)n1 | 69.2% | 12.9% | – | –
Cc1ccc(S(=O)(=O)NC(=O)NN2CCCCCC2)cc1 [TOLAZAMIDE] | – | – | – | Reduction [4]: 75.8%; Reduction [5]: 33.5%; Reduction [6]: 30.4%; LD50 [7]: 1000 mg/kg; Reduction [8]: 50%; Reduction [9]: 28.1%; Reduction [10]: 0%; Reduction [11]: 26.7%; Reduction [12]: 51.1%; Reduction [13]: 85.6%; LD50 [14]: 1000 mg/kg; Reduction [15]: 29.4%; Reduction [16]: 25%; Reduction [17]: 42.9%
COC(=O)c1cc(-c2ccc(Cl)cc2)n(/C(=N\c2ccc(C)cc2)c2ccc(C)cc2)n1 | 69.8% | 9% | – | –
CCCC/N=C(/c1ccccc1)n1nc(C(=O)OC)cc1C | 66.1% | 21.2% | – | –
Cc1cc(C)n(/C(=N\CC(C)C)c2ccccc2)n1 | 62.8% | 10.6% | – | –
COC(=O)c1cc(C)n(/C(=N\c2cccc(C)c2C)c2ccccc2)n1 | 75.6% | 8.3% | – | –
CCCCNC(=N)NC(=N)N [BUFORMIN] | – | – | – | LD50 [7]: 140 mg/kg; Reduction [18]: 0%; Reduction [19]: 21.9%; Reduction [20]: 50%; Reduction [21]: 25.9%; LD50 [14]: 300 mg/kg
CC/N=C(/c1ccccc1)n1nc(C(=O)OC)cc1C | 54.9% | 34% | – | –
COC(=O)c1cc(C)n(/C(=N\c2ccccc2OC)c2ccccc2)n1 | – | 35.1% | 96% | –
COC(=O)c1cc(C)n(/C(=N\c2cccc(C(F)(F)F)c2)c2ccccc2)n1 | – | 33.5% | 57.9% | –
COC(=O)c1cc(C)n(/C(=N\c2ccc(C)cc2)c2ccc(C)cc2)n1 | – | 25.4% | 60.4% | –

Structure (SMILES) | Blood glucose [1] | Change [2] | Blood glucose [3] | other results
COC(=O)c1cc(C)n(/C(=N\CC(C)C)c2cccc(C(F)(F)F)c2)n1 | 62.2% | 25.2% | – | –
CCC/N=C(/c1ccccc1)n1nc(C(=O)OC)cc1C | 80.5% | 6.2% | – | –
COC(=O)c1cc(C)n(/C(=N\c2ccccc2)c2ccccc2)n1 | – | 34.3% | 58% | –
Cc1cc(C)n(/C(=N\C2CCCCC2)c2ccccc2)n1 | 69.8% | 13.6% | – | –
COC(=O)c1cc(C)n(/C(=N\c2ccc(OC)cc2)c2ccccc2)n1 | – | 40% | 62.2% | Reduction [22]: 33.8%; Reduction [5]: 21%; LD50 [7]: 1000 mg/kg; Reduction [23]: 31.5%; Reduction [18]: 51.3%; Reduction [8]: 35.2%; Reduction [24]: 49%; LD50 [14]: 1000 mg/kg; Reduction [25]: 44.3%
COc1ccc(/N=C(/c2ccccc2)n2nc(C)cc2C)cc1 | – | 27.2% | 60.6% | –
COC(=O)c1cc(C)n(/C(=N\c2ccccc2)c2ccc(Cl)c(Cl)c2)n1 | – | 24.3% | 101.5% | –
COC(=O)c1cc(C)n(/C(=N\C2CCCCC2)c2ccccc2OC)n1 | – | 20.5% | 68.4% | –
CC/N=C(/c1ccccc1)n1nc(C)cc1C | 58.6% | 24.7% | – | –
COC(=O)c1cc(-c2ccc(Cl)cc2)n(/C(=N\C2CCCCC2)c2ccccc2)n1 | 84.9% | 4.4% | – | –
COC(=O)c1cc(C)n(/C(=N\c2ccccc2)c2ccccc2Cl)n1 | 70% | 8.9% | – | –
C=CC/N=C(/c1ccccc1)n1nc(C(=O)OC)cc1C | 69.6% | 7% | – | –
COC(=O)c1cc(-c2ccc(Cl)cc2)n(/C(=N\c2ccc(Cl)cc2)c2ccccc2)n1 | 77.7% | 1.2% | – | –
COC(=O)c1cc(C)n(/C(=N\C2CCCCC2)c2ccccc2)n1 | – | 34.5% | 52.1% | Reduction [26]: 32%; LD50 [7]: 1000 mg/kg; Reduction [3]: 27%; Reduction [19]: 29.5%; Reduction [20]: 0%; LD50 [14]: 1000 mg/kg; Reduction [27]: 7.6%
COC(=O)c1cc(-c2ccc(Cl)cc2)n(/C(=N\c2ccccc2)c2ccccc2)n1 | 81.1% | 5.6% | – | –
COC(=O)c1cc(-c2ccc(Cl)cc2)n(/C(=N\c2ccc(OC)cc2)c2ccccc2)n1 | 78.4% | 3.9% | – | –
N=C(N)NC(=N)NCCc1ccccc1 [PHENFORMIN] | – | – | – | Reduction [28]: 25.3%; Reduction [29]: 46%; Reduction [18]: 0%; Reduction [10]: 62%; Reduction [30]: 52.9%
COC(=O)c1cc(C)n(/C(=N\CC(C)C)c2ccccc2)n1 | 59.7% | 25.5% | – | –
Cc1cc(C)n(/C(=N\c2ccccc2)c2ccccc2)n1 | – | 18.3% | 72.1% | –
COC(=O)c1cc(C)n(/C(=N\c2ccc(OC)c(OC)c2)c2ccccc2)n1 | – | 34.1% | 58% | –
